In ChEMBL document CHEMBL1128714, “Synthesis and anti-HIV activity of 1,1'-dideoxygossypol and related compounds” (J Med Chem, 1995):

Tests used:
HeLa [1] = test: Highest concentration at which no visible changes in cell morphology or monolayer adhesion was detected.; format: functional, Homo sapiens
HeLa [2] = test: Compound was evaluated for the anti HIV activity in HT46c (HeLaT4+) cells as host cells for H9/HIV-IIIB strain of the HIV-1 virus; anti HIV activity masked by cytotoxicity; format: functional, cell-based, Homo sapiens
HeLa [3] = test: Compound was evaluated for the anti HIV activity in HT46c (HeLaT4+) cells as host cells for H9/HIV-IIIB strain of the HIV-1 virus; format: functional, cell-based; conditions: Homo sapiens
How it was run: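 HT46c (HeLaT4+) cells were plated at 5×10^4 cells/well in RPMI 1640 with 10% FBS and attached overnight. They were infected with HIV-1 H9/HIV-IIIB at an input giving 100–200 foci/well in positive controls by day 3. Compound was tested at 0.01, 0.1, 1.0, 5.0 and 20 μM for 3 days at 37 °C, 5% CO2. Foci were counted by focal immunoassay on methanol-fixed monolayers, and EC50 was derived.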

**Q.** How did the TC (HeLa [1]) turn out when `Cc1ccc2c(C(=O)O)c(O)c(O)c(C(C)C)c2c1` was run?
**A.** Its TC is over 20 µM.

**Q.** What does the source list for `Cc1cc2c(C(C)C)c(O)c(O)c(C=O)c2cc1-c1cc2c(C=O)c(O)c(O)c(C(C)C)c2cc1C`?
**A.** EC50 (HeLa [2]): anti HIV activity masked by cytotoxicity; TC (HeLa [1]): >1 µM

**Q.** For `Cc1cc2c(C(C)C)c(O)c(O)c(C(=O)O)c2cc1-c1cc2c(C(=O)O)c(O)c(O)c(C(C)C)c2cc1C`, which EC50 (HeLa [3]) is on record?
**A.** The EC50 was 0.7 µM.

**Q.** And the TC (HeLa [1])?
**A.** Its TC is over 5 µM.

**Q.** With `Cc1ccc2c(C=O)c(O)c(O)c(C(C)C)c2c1` as the compound, how does the EC50 (HeLa [3]) read?
**A.** Its EC50 is 20 µM.

**Q.** And the TC (HeLa [1])?
**A.** Its TC is over 1 µM.
